Test results from ChEMBL document CHEMBL3774311, “Synthesis and in vitro antitumour activity of tiazofurin analogues with nitrogen functionalities at the C-2' position” (Eur J Med Chem, 2016).
pIC50: −log10 of the molar value.

Tests used:
K562 [1] = assay: Induction of apoptosis in human K562 cells assessed as living cells after 24 hrs by annexin V-FITC/propidium iodide staining based flow cytometry (reference value: 85.85%); assay type: functional
Method in brief: (§1)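 K562 cells treated 24 or 72 h, double-stained with Annexin V-FITC/PI and analysed by flow cytometry to give percentages of live, apoptotic and necrotic cells; apoptotic and necrotic responses expressed as specific apoptosis or specific necrosis (%).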

K562 [2] = assay: Induction of apoptosis in human K562 cells assessed as early apoptotic cells after 24 hrs by annexin V-FITC/propidium iodide staining based flow cytometry (reference value: 8.09%); assay type: functional; method in brief: as §1
K562 [3] = assay: Induction of apoptosis in human K562 cells assessed as Bcl2 protein level after 72 hrs by Western blotting method (reference value: 7.90%); assay type: functional
MCF7 = assay: Antiproliferative activity against human MCF7 cells after 72 hrs by MTT assay; assay type: functional, cell-based; conditions: MCF7, 72 h
Method in brief: (§2)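 Human tumour lines and MRC-5 foetal lung fibroblasts (normal-cell comparator) exposed to compounds for 72 h; viability read by standard MTT assay. IC50 taken as concentration inhibiting growth by 50% versus untreated control; means of three independent experiments, coefficients of variation under 10%.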

K562 [4] = assay: Induction of cell cycle arrest in human K562 cells assessed as accumulation at Sub-G1 phase after 24 hrs by propidium iodide staining-based flow cytometry (reference value: 1.05%); assay type: functional
Method in brief: (§3)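 Exponentially growing K562 cells treated 24 or 72 h; cells stained with propidium iodide and cell-cycle distribution (sub-G1, G0/G1, S, G2/M, %) measured by flow cytometry; untreated cells as control.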

K562 [5] = assay: Antiproliferative activity against human K562 cells after 72 hrs by MTT assay; assay type: functional, cell-based; method in brief: as §2
K562 [6] = assay: Induction of apoptosis in human K562 cells assessed as Bcl2 protein level after 24 hrs by Western blotting method (reference value: 22.81%); assay type: functional
K562 [7] = assay: Induction of apoptosis in human K562 cells assessed as living cells after 72 hrs by annexin V-FITC/propidium iodide staining based flow cytometry (reference value: 84.31%); assay type: functional; method in brief: as §1
K562 [8] = assay: Induction of apoptosis in human K562 cells assessed as necrotic cells after 72 hrs by annexin V-FITC/propidium iodide staining based flow cytometry (reference value: 7.23%); assay type: functional; method in brief: as §1
K562 [9] = assay: Induction of cell cycle arrest in human K562 cells assessed as accumulation at S phase after 24 hrs by propidium iodide staining-based flow cytometry (reference value: 48.38%); assay type: functional; method in brief: as §3
K562 [10] = assay: Induction of cell cycle arrest in human K562 cells assessed as accumulation at S phase after 72 hrs by propidium iodide staining-based flow cytometry (reference value: 35.73%); assay type: functional; method in brief: as §3
Jurkat = assay: Antiproliferative activity against human Jurkat cells after 72 hrs by MTT assay; assay type: functional, cell-based; method in brief: as §2
K562 [11] = assay: Induction of cell cycle arrest in human K562 cells assessed as accumulation at G0/G1 phase after 72 hrs by propidium iodide staining-based flow cytometry (reference value: 45.92%); assay type: functional; method in brief: as §3
K562 [12] = assay: Induction of specific necrosis in human K562 cells after 72 hrs by annexin V-FITC/propidium iodide staining based flow cytometry; assay type: functional; design: concentration or dose not given beside the values; method in brief: as §1
K562 [13] = assay: Induction of apoptosis in human K562 cells assessed as Bax protein level after 72 hrs by Western blotting method (reference value: 32.81%); assay type: functional
K562 [14] = assay: Induction of apoptosis in human K562 cells assessed as late apoptotic cells after 72 hrs by annexin V-FITC/propidium iodide staining based flow cytometry (reference value: 5.24%); assay type: functional; method in brief: as §1
K562 [15] = assay: Induction of apoptosis in human K562 cells assessed as cleaved PARP level after 72 hrs by Western blotting method (reference value: 18.36%); assay type: functional
K562 [16] = assay: Induction of apoptosis in human K562 cells assessed as early apoptotic cells after 72 hrs by annexin V-FITC/propidium iodide staining based flow cytometry (reference value: 3.22%); assay type: functional; method in brief: as §1
K562 [17] = assay: Induction of apoptosis in human K562 cells assessed as necrotic cells after 24 hrs by annexin V-FITC/propidium iodide staining based flow cytometry (reference value: 1.50%); assay type: functional; method in brief: as §1
K562 [18] = assay: Induction of cell cycle arrest in human K562 cells assessed as accumulation at Sub-G1 phase after 72 hrs by propidium iodide staining-based flow cytometry (reference value: 3.04%); assay type: functional; method in brief: as §3
[19] = Antiproliferative activity against human HL60 cells after 72 hrs by MTT assay; assay type: functional, cell-based, HL-60; method in brief: as §2
K562 [20] = assay: Induction of apoptosis in human K562 cells assessed as cleaved PARP level after 24 hrs by Western blotting method (reference value: 36.17%); assay type: functional
K562 [21] = assay: Induction of cell cycle arrest in human K562 cells assessed as accumulation at G2/M phase after 72 hrs by propidium iodide staining-based flow cytometry (reference value: 15.31%); assay type: functional; method in brief: as §3
MRC5 = assay: Cytotoxicity against human MRC5 cells after 72 hrs by MTT assay; assay type: cell-based; conditions: MRC5, 72 h; method in brief: as §2
K562 [22] = assay: Induction of specific apoptosis in human K562 cells after 24 hrs by annexin V-FITC/propidium iodide staining based flow cytometry; assay type: functional; design: concentration or dose not given beside the values; method in brief: as §1
HT-29 = assay: Antiproliferative activity against human HT-29 cells after 72 hrs by MTT assay; assay type: functional, cell-based; conditions: HT-29, 72 h; method in brief: as §2
K562 [23] = assay: Induction of apoptosis in human K562 cells assessed as caspase 3 level after 72 hrs by Western blotting method (reference value: 17.05%); assay type: functional
K562 [24] = assay: Induction of cell cycle arrest in human K562 cells assessed as accumulation at G0/G1 phase after 24 hrs by propidium iodide staining-based flow cytometry (reference value: 36.28%); assay type: functional; method in brief: as §3
K562 [25] = assay: Induction of apoptosis in human K562 cells assessed as caspase 3 level after 24 hrs by Western blotting method (reference value: 42.77%); assay type: functional
K562 [26] = assay: Induction of specific necrosis in human K562 cells after 24 hrs by annexin V-FITC/propidium iodide staining based flow cytometry; assay type: functional; design: concentration or dose not given beside the values; method in brief: as §1
K562 [27] = assay: Induction of apoptosis in human K562 cells assessed as late apoptotic cells after 24 hrs by annexin V-FITC/propidium iodide staining based flow cytometry (reference value: 4.58%); assay type: functional; method in brief: as §1
K562 [28] = assay: Induction of apoptosis in human K562 cells assessed as Bax protein level after 24 hrs by Western blotting method (reference value: 16.13%); assay type: functional
HeLa = assay: Antiproliferative activity against human HeLa cells after 72 hrs by MTT assay; assay type: functional, cell-based; method in brief: as §2
K562 [29] = assay: Induction of specific apoptosis in human K562 cells after 72 hrs by annexin V-FITC/propidium iodide staining based flow cytometry; assay type: functional; design: concentration or dose not given beside the values; method in brief: as §1
Raji = assay: Antiproliferative activity against human Raji cells after 72 hrs by MTT assay; assay type: functional, cell-based; method in brief: as §2
K562 [30] = assay: Induction of cell cycle arrest in human K562 cells assessed as accumulation at G2/M phase after 24 hrs by propidium iodide staining-based flow cytometry (reference value: 14.29%); assay type: functional; method in brief: as §3

SMILES	Activity (K562 [1])	Activity (K562 [2])	Activity (K562 [3])	Activity (K562 [4])	Activity (K562 [6])	Activity (K562 [7])	Activity (K562 [8])	Activity (K562 [9])	Activity (K562 [10])	Activity (K562 [11])	Activity (K562 [12])	Activity (K562 [13])	Activity (K562 [14])	Activity (K562 [15])	Activity (K562 [16])	Activity (K562 [17])	Activity (K562 [18])	Activity (K562 [20])	Activity (K562 [21])	Activity (K562 [22])	further results
[N-]=[N+]=N[C@@H]1[C@H](O)[C@@H](CO)O[C@H]1c1nc(C(N)=O)cs1	83.58%	10.94%	17.3%	2.93%	31.53%	3%	5.99%	42.8%	35.04%	42.24%	5.33%	85.6%	74.34%	70.23%	16.67%	0.69%	10.9%	103.8%	11.82%	10.73%	pIC50 (MCF7): 8.40; pIC50 (K562 [5]; Homo sapiens, K562, 72 h): 6.51; pIC50 (Jurkat): < 4.00; pIC50 ([19]; Homo sapiens, HL-60, 72 h): < 4.00; pIC50 (MRC5): < 4.00; pIC50 (HT-29): < 4.00; Activity (K562 [23]): 34.23%; Activity (K562 [24]): 42.67%; Activity (K562 [25]): 47.06%; Activity (K562 [26]): -0.82%; Activity (K562 [27]): 4.8%; Activity (K562 [28]): 12.4%; pIC50 (HeLa; Homo sapiens, HeLa, 72 h): 5.39; Activity (K562 [29]): 38.06%; pIC50 (Raji; Homo sapiens, Raji, 72 h): < 4.00; Activity (K562 [30]): 11.6%
Cl.NC(=O)c1csc([C@@H]2O[C@H](CO)[C@@H](O)[C@H]2N)n1	78.24%	8.99%	14.5%	2.61%	16.22%	4.53%	6.88%	47.22%	33.29%	44.32%	6.22%	81.99%	66.3%	24.41%	22.33%	5.11%	11.13%	66.48%	11.26%	10.71%	pIC50 (K562 [5]; k562): < 4.00; pIC50 ([19]; hl-60): 7.70; Activity (K562 [23]): 11.52%; Activity (K562 [24]): 35.02%; Activity (K562 [25]): 16.6%; Activity (K562 [26]): 3.6%; Activity (K562 [27]): 7.67%; Activity (K562 [28]): 2.16%; pIC50 (HeLa; hela): < 4.00; Activity (K562 [29]): 30.26%; pIC50 (Raji; raji): 5.03; Activity (K562 [30]): 15.16%
NC(=O)c1csc([C@@H]2O[C@H](CO)[C@@H](O)[C@H]2N)n1	71.33%	12.02%	3.21%	1.4%	9.06%	2.92%	8.02%	46.33%	34.08%	40.24%	7.11%	112.54%	66.51%	11.32%	22.56%	6.48%	13.52%	10.01%	12.16%	17.57%	pIC50 (MCF7): < 4.00; pIC50 (K562 [5]; k562): 6.29; pIC50 (Jurkat): < 4.00; pIC50 ([19]; hl-60): 4.91; pIC50 (MRC5): < 4.00; pIC50 (HT-29): < 4.00; Activity (K562 [23]): 38.2%; Activity (K562 [24]): 32.21%; Activity (K562 [25]): 22.07%; Activity (K562 [26]): 4.97%; Activity (K562 [27]): 10.18%; Activity (K562 [28]): 3.52%; pIC50 (HeLa; hela): 6.82; Activity (K562 [29]): 33.39%; pIC50 (Raji; raji): 5.59; Activity (K562 [30]): 20.06%
COc1cccc(C(=O)N[C@@H]2[C@H](O)[C@@H](CO)O[C@H]2c2nc(C(N)=O)cs2)c1	77.99%	8.16%	26.7%	4.44%	47.76%	2.76%	10.82%	46.71%	34%	43.13%	10.33%	89.53%	69.98%	37.39%	16.45%	5.19%	10.84%	111.75%	12.04%	11.88%	pIC50 (MCF7): 5.02; pIC50 (K562 [5]; Homo sapiens, K562, 72 h): < 4.00; pIC50 (Jurkat): 4.63; pIC50 ([19]; Homo sapiens, HL-60, 72 h): 5.57; pIC50 (MRC5): < 4.00; pIC50 (HT-29): < 4.00; Activity (K562 [23]): 82.68%; Activity (K562 [24]): 39.45%; Activity (K562 [25]): 104.69%; Activity (K562 [26]): 3.68%; Activity (K562 [27]): 8.67%; Activity (K562 [28]): 4.66%; pIC50 (HeLa; Homo sapiens, HeLa, 72 h): < 4.00; Activity (K562 [29]): 37.07%; pIC50 (Raji; Homo sapiens, Raji, 72 h): 5.20; Activity (K562 [30]): 9.41%
NC(=O)c1csc([C@@H]2O[C@H](CO)[C@@H](O)[C@H]2O)n1 [TIAZOFURIN]	79.36%	3.79%	27.2%	2.22%	16.16%	41.24%	13.76%	53.16%	33.62%	35.66%	10.71%	111.01%	15.58%	44.51%	29.42%	5.27%	24.99%	57.93%	5.74%	-0.34%	pIC50 (MCF7): 5.75; pIC50 (K562 [5]; Homo sapiens, K562, 72 h): 5.72; pIC50 ([19]; Homo sapiens, HL-60, 72 h): 6.72; Activity (K562 [23]): 15.38%; Activity (K562 [24]): 37.08%; Activity (K562 [25]): 47.68%; Activity (K562 [26]): 3.76%; Activity (K562 [27]): 11.58%; Activity (K562 [28]): 37.25%; Activity (K562 [29]): 13.71%; Activity (K562 [30]): 7.55%
